Test results taken from ChEMBL document CHEMBL4342493, “Design and Optimization of 3'-(Imidazo[1,2-a]pyrazin-3-yl)-[1,1'-biphenyl]-3-carboxamides as Selective DDR1 Inhibitors” (ACS Med Chem Lett, 2020).
pIC50, pKd: −log10 of the molar value.

Experiments:
Bcr/Abl fusion protein = Bcr/Abl fusion protein (Homo sapiens, UniProt P00519); assay: Inhibition of human recombinant full length His-tagged Bcr-Abl expressed in baculovirus expression system using tyrosine-2 peptide as substrate after 1 hr in presence of […] ATP by FRET based Z'-LYTE assay
Method in brief: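 FRET-based Z′-Lyte kinase assay for Bcr-Abl; IC50 values are means of three independent experiments, variations <20%.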

[1] = target: Mast/stem cell growth factor receptor Kit (Homo sapiens, UniProt P10721); assay: Inhibition of human recombinant His-tagged c-Kit cytoplasmic domain (544 to 976 residues) expressed in baculovirus expression system using Ser/Thr 6 peptide as substrate after 1 hr in presence of 300 uM ATP by FRET based Z'-LYTE assay
Homo sapiens [2] = organism: Homo sapiens; assay: Selectivity index, ratio of IC50 for recombinant human GST-tagged DDR2 cytoplasmic domain (427 to 855 residues) expressed in baculovirus expression system to IC50 for recombinant human GST-tagged DDR1 catalytic domain (440 to 876 residues) expressed in baculovirus expression system using Fluorescein-poly GAT as substrate incubated for 1 hr in presence of ATP by LanthaScreen Eu kinase assay
Method in brief: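 Ratio of DDR2 IC50 to DDR1 IC50. Both kinases were measured by LanthaScreen Eu kinase assay. Each IC50 is the mean of three independent experiments, with variation <20%.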

Homo sapiens [3] = organism: Homo sapiens; assay: Selectivity index, ratio of IC50 for human recombinant His-tagged c-Kit cytoplasmic domain (544 to 976 residues) expressed in baculovirus expression system using Ser/Thr 6 peptide as substrate after 1 hr in presence of 300 uM ATP by FRET based Z'-LYTE assay to IC50 for recombinant human GST-tagged DDR1 catalytic domain (440 to 876 residues) expressed in baculovirus expression system using Fluorescein-poly GAT as substrate incubated for 1 hr in presence of ATP by LanthaScreen Eu kinase assay
Method in brief: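 Ratio of c-Kit IC50 to DDR1 IC50. c-Kit was measured by FRET-based Z′-Lyte assay and DDR1 by LanthaScreen Eu kinase assay. Each IC50 is the mean of three independent experiments, with variation <20%.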

[4] = target: Epithelial discoidin domain-containing receptor 1 (Homo sapiens, UniProt Q08345); assay: Inhibition of human wild type partial length DDR1 (R565 to V876 residues) expressed in bacterial expression system assessed as residual enzyme activity at 200 nM after 1 hr by Kinomescan method relative to control
[5] = target: Dual specificity protein kinase CLK4 (Homo sapiens, UniProt Q9HAZ1); assay: Inhibition of wild-type human partial length CLK4 (R135 to K481 residues) expressed in bacterial expression system assessed as enzyme residual activity at 200 nM after 1 hr by Kinomescan method relative to control
[6] = target: T1, Discoidin domain-containing receptor 2 (Homo sapiens, UniProt Q16832); assay: Binding affinity to wild type human partial length DDR2 (V555 to E855 residues) expressed in mammalian expression system after 1 hr by Kinomescan method
T1 sequence (Q16832 whole entry): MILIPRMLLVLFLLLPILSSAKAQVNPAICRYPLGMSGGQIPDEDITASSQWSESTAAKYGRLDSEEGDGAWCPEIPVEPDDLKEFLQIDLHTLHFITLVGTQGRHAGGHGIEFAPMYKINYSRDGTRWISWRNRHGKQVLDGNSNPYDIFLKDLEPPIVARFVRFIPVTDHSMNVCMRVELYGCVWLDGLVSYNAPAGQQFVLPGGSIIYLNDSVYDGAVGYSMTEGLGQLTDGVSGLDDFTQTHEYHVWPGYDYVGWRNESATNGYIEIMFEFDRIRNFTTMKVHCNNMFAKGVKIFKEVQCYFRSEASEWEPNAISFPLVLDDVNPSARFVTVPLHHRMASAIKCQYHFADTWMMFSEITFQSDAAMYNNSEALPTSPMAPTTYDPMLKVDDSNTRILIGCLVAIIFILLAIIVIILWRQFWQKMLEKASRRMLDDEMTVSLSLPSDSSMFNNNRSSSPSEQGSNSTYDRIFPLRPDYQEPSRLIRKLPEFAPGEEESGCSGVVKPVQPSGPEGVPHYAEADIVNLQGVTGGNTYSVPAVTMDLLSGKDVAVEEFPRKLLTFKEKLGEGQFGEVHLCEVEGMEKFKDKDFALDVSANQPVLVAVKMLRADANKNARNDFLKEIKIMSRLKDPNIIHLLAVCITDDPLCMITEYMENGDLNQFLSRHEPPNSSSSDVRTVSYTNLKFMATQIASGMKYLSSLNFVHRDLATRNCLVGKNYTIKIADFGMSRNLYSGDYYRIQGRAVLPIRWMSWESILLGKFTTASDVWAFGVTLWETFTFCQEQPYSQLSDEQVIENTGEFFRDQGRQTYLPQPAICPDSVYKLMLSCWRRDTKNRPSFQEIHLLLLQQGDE
Method in brief: (§1)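 KINOMEscan binding; Kd determined for DDR1 and the off-target kinases DDR2, CAMK1D, CLK4 and TTK.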

[7] = target: T2, Dual specificity protein kinase TTK (Homo sapiens, UniProt P33981); assay: Binding affinity to wild-type human partial length TTK (N505 to V798 residues) expressed in bacterial expression system after 1 hr by Kinomescan method; method in brief: as §1
T2 sequence (P33981 whole entry): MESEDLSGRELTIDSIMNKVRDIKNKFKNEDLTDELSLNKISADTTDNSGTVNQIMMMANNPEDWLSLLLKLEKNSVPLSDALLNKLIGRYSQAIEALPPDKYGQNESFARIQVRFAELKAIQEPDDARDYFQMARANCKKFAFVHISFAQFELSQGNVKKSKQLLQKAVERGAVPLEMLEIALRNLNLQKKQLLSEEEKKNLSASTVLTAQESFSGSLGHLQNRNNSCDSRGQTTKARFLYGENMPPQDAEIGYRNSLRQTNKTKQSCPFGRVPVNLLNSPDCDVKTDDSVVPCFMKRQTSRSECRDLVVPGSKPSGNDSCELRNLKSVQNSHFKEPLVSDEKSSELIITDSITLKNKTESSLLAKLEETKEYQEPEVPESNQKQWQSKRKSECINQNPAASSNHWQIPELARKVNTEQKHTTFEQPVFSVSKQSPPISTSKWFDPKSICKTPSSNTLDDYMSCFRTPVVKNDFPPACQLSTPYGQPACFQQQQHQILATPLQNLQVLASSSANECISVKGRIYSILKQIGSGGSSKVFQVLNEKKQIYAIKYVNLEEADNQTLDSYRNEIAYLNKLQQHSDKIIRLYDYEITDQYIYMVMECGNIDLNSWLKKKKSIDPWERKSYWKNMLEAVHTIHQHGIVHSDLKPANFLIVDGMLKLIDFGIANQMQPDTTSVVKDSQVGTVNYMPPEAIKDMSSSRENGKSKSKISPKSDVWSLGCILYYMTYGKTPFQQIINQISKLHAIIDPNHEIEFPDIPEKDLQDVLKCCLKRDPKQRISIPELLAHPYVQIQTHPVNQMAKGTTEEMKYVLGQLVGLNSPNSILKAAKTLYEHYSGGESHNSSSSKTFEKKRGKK

NCI-H1299 = assay: Antiproliferative activity against human H1299 cells assessed as reduction in cell viability after 72 hrs by CCK-8 assay; type: functional, cell-based; details: NCI-H1299, 72 h
Method in brief: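 CCK-8 proliferation assay in H1299 cells; IC50 derived from dose-response; means of three independent experiments.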

Epithelial discoidin domain-containing receptor 1, sequence (Q08345 whole entry, the tested form may be a part): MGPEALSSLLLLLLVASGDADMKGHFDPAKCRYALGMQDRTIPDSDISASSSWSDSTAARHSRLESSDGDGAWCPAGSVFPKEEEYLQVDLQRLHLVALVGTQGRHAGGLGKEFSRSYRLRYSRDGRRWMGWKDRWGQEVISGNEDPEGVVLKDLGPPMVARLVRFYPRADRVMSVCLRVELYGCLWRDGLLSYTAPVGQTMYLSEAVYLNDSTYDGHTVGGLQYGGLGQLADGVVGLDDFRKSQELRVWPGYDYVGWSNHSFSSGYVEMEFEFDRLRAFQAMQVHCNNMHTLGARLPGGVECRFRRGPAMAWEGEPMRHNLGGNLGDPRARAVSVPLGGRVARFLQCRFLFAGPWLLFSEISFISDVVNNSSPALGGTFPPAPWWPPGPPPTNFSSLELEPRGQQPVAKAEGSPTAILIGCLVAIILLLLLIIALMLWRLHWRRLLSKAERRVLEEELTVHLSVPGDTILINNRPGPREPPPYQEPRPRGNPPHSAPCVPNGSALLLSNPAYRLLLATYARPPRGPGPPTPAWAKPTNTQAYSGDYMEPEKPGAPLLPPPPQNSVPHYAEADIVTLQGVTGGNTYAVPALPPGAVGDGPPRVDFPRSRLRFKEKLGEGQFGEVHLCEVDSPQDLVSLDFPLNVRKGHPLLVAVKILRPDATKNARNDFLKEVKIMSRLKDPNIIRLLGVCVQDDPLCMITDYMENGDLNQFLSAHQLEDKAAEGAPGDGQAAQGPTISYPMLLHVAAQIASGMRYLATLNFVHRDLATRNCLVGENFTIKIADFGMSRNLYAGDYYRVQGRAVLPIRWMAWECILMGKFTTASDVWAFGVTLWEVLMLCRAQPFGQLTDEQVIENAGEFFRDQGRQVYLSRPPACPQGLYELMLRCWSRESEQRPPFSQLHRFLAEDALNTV
Bcr/Abl fusion protein, sequence (P00519 whole entry, the tested form may be a part): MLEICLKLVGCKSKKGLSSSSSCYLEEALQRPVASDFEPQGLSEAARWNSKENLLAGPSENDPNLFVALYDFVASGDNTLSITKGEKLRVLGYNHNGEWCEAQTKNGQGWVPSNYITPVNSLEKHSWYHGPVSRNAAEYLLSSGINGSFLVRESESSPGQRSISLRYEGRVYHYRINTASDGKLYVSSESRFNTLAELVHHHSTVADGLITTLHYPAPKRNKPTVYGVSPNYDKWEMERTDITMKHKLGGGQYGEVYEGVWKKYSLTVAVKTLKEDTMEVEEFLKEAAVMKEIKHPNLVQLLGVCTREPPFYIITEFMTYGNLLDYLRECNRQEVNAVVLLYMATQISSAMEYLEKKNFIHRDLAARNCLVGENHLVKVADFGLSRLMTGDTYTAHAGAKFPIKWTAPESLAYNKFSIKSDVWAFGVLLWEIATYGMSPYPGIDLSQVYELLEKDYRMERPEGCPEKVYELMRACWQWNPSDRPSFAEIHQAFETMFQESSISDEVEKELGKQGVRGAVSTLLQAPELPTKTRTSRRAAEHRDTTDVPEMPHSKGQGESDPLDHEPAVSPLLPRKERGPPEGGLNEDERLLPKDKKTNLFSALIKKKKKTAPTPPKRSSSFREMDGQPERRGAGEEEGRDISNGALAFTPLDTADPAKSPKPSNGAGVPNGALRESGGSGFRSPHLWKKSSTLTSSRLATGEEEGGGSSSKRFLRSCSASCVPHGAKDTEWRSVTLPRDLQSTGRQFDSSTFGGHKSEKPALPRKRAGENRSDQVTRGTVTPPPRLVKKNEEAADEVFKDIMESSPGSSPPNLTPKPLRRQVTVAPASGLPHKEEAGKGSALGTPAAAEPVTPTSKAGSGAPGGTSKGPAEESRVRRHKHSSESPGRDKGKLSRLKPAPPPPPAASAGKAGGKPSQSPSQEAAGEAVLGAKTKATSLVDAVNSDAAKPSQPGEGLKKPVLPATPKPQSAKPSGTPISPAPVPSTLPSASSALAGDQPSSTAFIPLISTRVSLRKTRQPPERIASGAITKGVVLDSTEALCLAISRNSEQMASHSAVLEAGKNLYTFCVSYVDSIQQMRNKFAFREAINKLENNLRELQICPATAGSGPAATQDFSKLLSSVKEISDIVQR
Bcr/Abl fusion protein, sequence (P11274 whole entry, further chain, the tested form may be a part): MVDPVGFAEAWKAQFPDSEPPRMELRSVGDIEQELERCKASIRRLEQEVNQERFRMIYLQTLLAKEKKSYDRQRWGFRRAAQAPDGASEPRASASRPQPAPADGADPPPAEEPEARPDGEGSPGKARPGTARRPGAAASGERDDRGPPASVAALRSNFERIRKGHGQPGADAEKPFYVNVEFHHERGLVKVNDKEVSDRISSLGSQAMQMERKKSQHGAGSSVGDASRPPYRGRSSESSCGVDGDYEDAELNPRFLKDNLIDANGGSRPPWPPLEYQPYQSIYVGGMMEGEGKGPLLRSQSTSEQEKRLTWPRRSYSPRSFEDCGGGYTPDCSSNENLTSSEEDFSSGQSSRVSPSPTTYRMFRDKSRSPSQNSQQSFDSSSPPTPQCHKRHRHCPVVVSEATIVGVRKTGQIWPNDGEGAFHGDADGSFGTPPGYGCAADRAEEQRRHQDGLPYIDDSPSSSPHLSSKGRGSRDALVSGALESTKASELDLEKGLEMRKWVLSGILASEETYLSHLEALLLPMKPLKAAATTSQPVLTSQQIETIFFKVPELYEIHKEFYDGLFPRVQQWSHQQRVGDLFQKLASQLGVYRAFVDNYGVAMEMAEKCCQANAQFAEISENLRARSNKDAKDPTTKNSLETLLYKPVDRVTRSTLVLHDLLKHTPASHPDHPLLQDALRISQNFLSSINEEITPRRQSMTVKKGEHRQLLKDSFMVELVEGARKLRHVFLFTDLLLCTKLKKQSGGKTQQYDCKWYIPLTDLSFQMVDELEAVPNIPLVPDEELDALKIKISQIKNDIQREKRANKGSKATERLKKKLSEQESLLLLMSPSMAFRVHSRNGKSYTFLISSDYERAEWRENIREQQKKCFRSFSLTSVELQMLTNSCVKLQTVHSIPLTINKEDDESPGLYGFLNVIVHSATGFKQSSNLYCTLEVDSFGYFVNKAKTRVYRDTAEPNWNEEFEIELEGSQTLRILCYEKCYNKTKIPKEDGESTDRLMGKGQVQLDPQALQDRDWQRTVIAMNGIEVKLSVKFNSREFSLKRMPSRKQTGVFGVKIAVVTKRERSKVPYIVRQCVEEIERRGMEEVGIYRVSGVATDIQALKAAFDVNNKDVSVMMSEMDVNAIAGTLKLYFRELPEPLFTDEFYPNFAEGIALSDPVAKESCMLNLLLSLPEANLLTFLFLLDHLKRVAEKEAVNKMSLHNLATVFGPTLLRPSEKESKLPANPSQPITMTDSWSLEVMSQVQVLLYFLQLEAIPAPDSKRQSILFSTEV
Dual specificity protein kinase CLK4, sequence (Q9HAZ1 whole entry, looked up, the tested form may be a part): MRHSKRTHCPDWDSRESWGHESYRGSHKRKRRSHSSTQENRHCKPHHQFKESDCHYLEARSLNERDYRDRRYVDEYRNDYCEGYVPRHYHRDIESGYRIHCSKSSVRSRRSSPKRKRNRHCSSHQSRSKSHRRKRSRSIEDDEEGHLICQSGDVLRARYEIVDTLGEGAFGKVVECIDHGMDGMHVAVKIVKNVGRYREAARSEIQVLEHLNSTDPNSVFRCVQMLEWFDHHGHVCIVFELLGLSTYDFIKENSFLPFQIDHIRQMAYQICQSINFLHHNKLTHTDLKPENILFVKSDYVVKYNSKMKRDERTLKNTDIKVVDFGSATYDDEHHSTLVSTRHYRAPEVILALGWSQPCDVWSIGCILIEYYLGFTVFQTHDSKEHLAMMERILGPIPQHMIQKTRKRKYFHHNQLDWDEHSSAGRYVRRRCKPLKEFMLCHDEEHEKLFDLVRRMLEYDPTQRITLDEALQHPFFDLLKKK
Mast/stem cell growth factor receptor Kit, sequence (P10721 whole entry, the tested form may be a part): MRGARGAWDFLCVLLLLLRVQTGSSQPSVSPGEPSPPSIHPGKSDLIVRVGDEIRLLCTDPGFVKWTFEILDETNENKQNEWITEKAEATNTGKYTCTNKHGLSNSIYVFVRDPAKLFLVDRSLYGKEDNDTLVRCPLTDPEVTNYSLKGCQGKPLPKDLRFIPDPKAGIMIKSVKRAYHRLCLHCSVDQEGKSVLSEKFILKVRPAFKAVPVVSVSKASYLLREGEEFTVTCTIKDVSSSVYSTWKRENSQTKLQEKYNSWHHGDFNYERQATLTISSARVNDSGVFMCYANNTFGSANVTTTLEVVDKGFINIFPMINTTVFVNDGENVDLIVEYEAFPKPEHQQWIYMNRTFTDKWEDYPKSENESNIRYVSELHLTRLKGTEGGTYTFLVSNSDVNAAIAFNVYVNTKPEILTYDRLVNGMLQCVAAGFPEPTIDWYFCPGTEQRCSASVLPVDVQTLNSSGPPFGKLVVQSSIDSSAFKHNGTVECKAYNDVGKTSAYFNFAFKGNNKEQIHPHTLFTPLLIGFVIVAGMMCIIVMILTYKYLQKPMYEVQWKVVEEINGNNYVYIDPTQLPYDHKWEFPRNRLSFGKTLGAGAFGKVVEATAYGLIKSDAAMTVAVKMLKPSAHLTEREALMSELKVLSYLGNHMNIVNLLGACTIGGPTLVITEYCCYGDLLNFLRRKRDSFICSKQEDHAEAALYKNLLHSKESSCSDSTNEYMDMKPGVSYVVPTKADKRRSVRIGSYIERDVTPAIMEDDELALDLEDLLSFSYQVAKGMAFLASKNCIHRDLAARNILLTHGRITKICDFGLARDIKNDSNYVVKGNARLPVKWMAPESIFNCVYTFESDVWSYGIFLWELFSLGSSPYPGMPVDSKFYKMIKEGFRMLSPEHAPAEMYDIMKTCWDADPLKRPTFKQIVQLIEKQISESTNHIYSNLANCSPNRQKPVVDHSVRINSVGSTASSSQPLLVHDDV

pIC50 (Bcr/Abl fusion protein): < 5.00
pIC50 [1]: < 5.00
Ratio IC50 (Homo sapiens [2]): 73
Ratio IC50 (Homo sapiens [3]): 420
Activity [4]: 0%
Activity [5]: 1.8%
pKd [6]: 7.07
pKd [7]: < 6.00
pIC50 (NCI-H1299): 5.18
Structure (SMILES): CCc1ccc(C(=O)Nc2cc(F)cc(C(F)(F)F)c2)cc1-c1cc(C)cc(-c2cnc3cnccn23)c1
